Measured values taken from ChEMBL document CHEMBL1938297, “Synthesis, radiofluorination and pharmacological evaluation of a fluoromethyl spirocyclic PET tracer for central σ1 receptors and comparison with fluoroalkyl homologs” (Bioorg Med Chem, 2012).

What was measured:
Assay type in all cases: ADME, organism-based; call rule not given here
Mus musculus = assay: Biodistribution in CD1 mouse lateral periaqueductal gray in brain saggital section at 24 MBq, iv at 45 mins by autoradiography; settings: in vivo, 0.75 h
Method in brief: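 Ex vivo autoradiography: female CD-1 mouse given 18F tracer iv (24 MBq), killed 45 min p.i.; brain hemispheres frozen in isopentane (−35 °C), 12 µm sagittal cryostat sections thaw-mounted, air-dried and exposed to 18F-sensitive phosphor screens. Regional uptake compared with anterior olfactory bulb as nontarget region (target-to-nontarget ratio).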

Brain [1] = assay: Biodistribution in CD1 mouse brain at 300 kBq, iv after 5 mins by gamma counting; settings: in vivo
Method in brief: (§1)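 Female CD-1 mice received [18F]1 (300 kBq) i.v.; 3–6 animals per time point anesthetized at 5, 30, 60 or 120 min p.i., blood and urine collected, animals euthanized by cervical dislocation, organs dissected and weighed. Radioactivity counted in a calibrated gamma counter; % ID/g = tissue counts / initial dose counts / tissue weight; means with SD.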

Blood = assay: Biodistribution in CD1 mouse blood at 300 kBq, iv after 30 mins by gamma counting; settings: in vivo, 0.5 h; method in brief: as §1
Pancreas = assay: Biodistribution in CD1 mouse pancreas at 300 kBq, iv after 30 mins by gamma counting; settings: in vivo, 0.5 h
Method in brief: (§2)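 Female CD-1 mice received the 18F tracer iv at 300 kBq in 0.9% NaCl containing 5% ethanol; 3–6 animals per time point (5, 30, 60, 120 min p.i.). Animals anaesthetized, blood and urine collected, killed by cervical luxation, organs dissected and weighed, counted in calibrated gamma counter. %ID/g = tissue counts / initial dose counts / tissue weight; mean with SD.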

Kidney = assay: Biodistribution in CD1 mouse kidney at 300 kBq, iv after 60 mins by gamma counting; settings: in vivo, 1 h; method in brief: as §2
Brain [2] = assay: Drug metabolism in CD1 mouse brain homogenates assessed as radiometabolites at 191 MBq, iv after 60 mins by radio-HPLC/TLC analysis; settings: in vivo, 1 h
Method in brief: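 Female CD-1 mice were injected with the radiotracer via the tail vein and killed at 30 or 60 min p.i. Whole brains (n = 2 per time) were homogenised in 50 mM TRIS–HCl pH 7.4 at 4 °C and extracted twice with ice-cold acetonitrile. Concentrated extracts were analysed by radio-HPLC and radio-TLC to give % parent versus radiometabolites.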

For `[18F]CC1OC2(CCN(Cc3ccccc3)CC2)c2ccccc21` (stereo unspecified), the Drug uptake (Mus musculus) was “Active”, the Drug uptake (Brain [1]) was 7.15 % ID/g and the Drug uptake (Blood) was 0.35 % ID/g. The Drug uptake (Pancreas) was 16.03 % ID/g, the Drug uptake (Kidney) was 6.03 % ID/g and the Drug metabolism (Brain [2]) was “Active”.
